Measurements gathered from unrelated publications.
Lines come from different studies, so protocols differ.

SMILES | tested on | test | test system | setting | endpoint | result
C[C@H]1Oc2cc(cnc2N)-c2c(nn(C)c2C#N)CN(C)C(=O)c2ccc(F)cc21 | – | – | male Sprague-Dawley rat, brain | oral, 10 mg/kg, 1 h, single dose | concentration | 495 ng/g
COc1ccc(C2CC(c3ccc(NC(=O)CN4CCN(c5ccc(OC)cc5)CC4)cc3)=NN2C(C)=O)cc1 (stereo not drawn) | MCF-10A | cell growth or viability, MTT | – | 50 µM, 96 h | viability | 92%
Cc1cc(S(=O)(=O)NC2CC(N3CCN(CC4CCN(c5cccc6c5n(C)c(=O)n6C5CCC(=O)NC5=O)CC4)CC3)C2)ccc1Nc1ncc(C(F)(F)F)c(N2CCC[C@](C)(O)C2)n1 (stereo partly drawn) | MDCK | – | Caco-2 | 1 µM, 2 h, pH 7.4 | Papp A→B | 1.2 ×10⁻⁶ cm/s
CN(C)CCOc1ccc2c(=O)c3c([nH]c2c1)CCCC3 | – | metabolic stability | mouse, liver microsomes | 1 µM, pH 7.4 | half-life | 34.3 min
CNS(=O)(=O)c1ccc(Nc2ncc(C(F)(F)F)c(N3CCC[C@](C)(O)C3)n2)c(C)c1 | MDCK | – | Caco-2 | 1 µM, 2 h, pH 7.4 | Papp A→B | 16 ×10⁻⁶ cm/s
O=c1c2ccccc2[nH]c2cc(Oc3ccc(OC(F)(F)F)cc3)ccc12 | – | metabolic stability | mouse, liver microsomes | 1 µM, pH 7.4 | half-life | 26.9 min
COc1ccc(N2CCN(CC(=O)Nc3ccc(C(=O)C=Cc4ccc(Br)cc4)cc3)CC2)cc1 | MCF-10A | cell growth or viability, MTT | – | 50 µM, 96 h | viability | 90%
Cc1ccc(-c2nn(-c3ccccc3)cc2C=Nc2c(N)nc(S)nc2O)cc1 | MCF-10A | cell growth or viability | – | 48 h | CC50 | > 20 µM
O=c1c2ccc(Oc3ccc(OC(F)(F)F)cc3)cc2[nH]c2cc(Cl)c(F)cc12 | – | metabolic stability | mouse, liver microsomes | 1 µM, pH 7.4 | half-life | > 60 min
COc1nc(-c2cccc(-c3ccccc3)c2C)ccc1CNCCNC(=O)CCCCCCCCCCC(=O)N1CCN(CCNC(=O)c2cc3c(=O)n4cccc(C)c4nc3n(CCc3cccs3)c2=N)CC1 | – | – | male Sprague-Dawley rat, plasma | oral, 40 mg/kg | half-life | 408 min
COc1ccc(N2CCN(CC(=O)Nc3ccc(C4=NN(C(C)=O)C(c5cc(OC)c(OC)c(OC)c5)C4)cc3)CC2)cc1 (stereo not drawn) | MCF-10A | cell growth or viability, MTT | – | 50 µM, 96 h | viability | 91%
CNS(=O)(=O)c1ccc(Nc2ncc(C(F)(F)F)c([C@H]3CC[C@@](C)(O)CC3)n2)c(C)c1 | MDCK | – | Caco-2 | 1 µM, 2 h, pH 7.4 | Papp A→B | 7.6 ×10⁻⁶ cm/s
CC(=O)N1N=C(c2ccc(NC(=O)CN3CCN(c4ccc(Cl)cc4)CC3)cc2)CC1c1ccco1 (stereo not drawn) | MCF-10A | cell growth or viability, MTT | – | 50 µM, 96 h | viability | 84%
CNS(=O)(=O)c1ccc(Nc2ncc(C(F)(F)F)c(N3CCC(C)(O)CC3)n2)c(C)c1 | MDCK | – | Caco-2 | 1 µM, 2 h, pH 7.4 | Papp A→B | 9 ×10⁻⁶ cm/s
O=c1c2ccc(OCc3cccc(OC(F)(F)F)c3)cc2[nH]c2cc(Cl)cc(F)c12 | – | metabolic stability | mouse, liver microsomes | 1 µM, pH 7.4 | half-life | > 60 min
Cc1ccc(C=CC(=O)c2ccc(NC(=O)CN3CCN(c4ccc(Cl)cc4)CC3)cc2)cc1 | MCF-10A | cell growth or viability, MTT | – | 50 µM, 96 h | viability | 89%
Cc1cc(S(=O)(=O)N[C@]2(C)C[C@@H](N3CCN(CC4CCN(c5ccc6c(c5F)n(C)c(=O)n6C5CCC(=O)NC5=O)CC4)CC3)C2)ccc1Nc1ncc(C(F)(F)F)c(N2CCC[C@](C)(O)C2)n1 (stereo partly drawn) | MDCK | – | Caco-2 | 1 µM, 2 h, pH 7.4 | Papp A→B | 1.5 ×10⁻⁶ cm/s
CC(=O)N1N=C(c2ccc(NC(=O)CN3CCN(c4ccc(Cl)cc4)CC3)cc2)CC1c1ccc(Cl)cc1Cl (stereo not drawn) | MCF-10A | cell growth or viability, MTT | – | 50 µM, 96 h | viability | 91%
Nc1nc(S)nc(O)c1N=Cc1cn(-c2ccccc2)nc1-c1ccc(Cl)cc1 | MCF-10A | cell growth or viability | – | 48 h | CC50 | > 40 µM
CCCN(CCC)CCOc1ccc2c(=O)c3c([nH]c2c1)CCCC3 | – | metabolic stability | mouse, liver microsomes | 1 µM, pH 7.4 | half-life | 26.9 min
O=C(CN1CCN(c2ccc(Cl)cc2)CC1)Nc1ccc(C(=O)C=Cc2ccccc2)cc1 | MCF-10A | cell growth or viability, MTT | – | 50 µM, 96 h | viability | 85%
O=c1c2c([nH]c3ccc(Oc4ccc(OC(F)(F)F)cc4)cc13)CCCC2 | – | metabolic stability | mouse, liver microsomes | 1 µM, pH 7.4 | half-life | 35.5 min
Cc1cc(S(=O)(=O)NC2CC(N3CCN(CC4CCN(c5cccc6c5n(C)c(=O)n6C5CCC(=O)NC5=O)CC4)C4(CC4)C3)C2)ccc1Nc1ncc(C(F)(F)F)c(N2CCC[C@](C)(O)C2)n1 (stereo partly drawn) | MDCK | – | Caco-2 | 1 µM, 2 h, pH 7.4 | Papp A→B | 0.7 ×10⁻⁶ cm/s
CCCCN(CCCC)CCCOc1ccc2c(=O)c3c([nH]c2c1)CCCC3 | – | metabolic stability | mouse, liver microsomes | 1 µM, pH 7.4 | half-life | 38.3 min
COc1ccc(C2CC(c3ccc(NC(=O)CN4CCN(c5ccc(Cl)cc5)CC4)cc3)=NN2C(C)=O)cc1 (stereo not drawn) | MCF-10A | cell growth or viability, MTT | – | 50 µM, 96 h | viability | 86%
O=c1c2ccc(OCc3cccc(C(F)(F)F)c3)cc2[nH]c2ccc(Cl)c(F)c12 | – | metabolic stability | mouse, liver microsomes | 1 µM, pH 7.4 | half-life | > 60 min
CNS(=O)(=O)c1ccc(Nc2ncc3cc(Cl)c(=O)n(C4CCCC4)c3n2)c(C)c1 | MDCK | – | Caco-2 | 1 µM, 2 h, pH 7.4 | Papp A→B | 3.6 ×10⁻⁶ cm/s
